NPY1 pot ag: potentiators or agonists of human neuropeptide Y receptor Y1; 0.37% of 220,000 active; AID 1304; activation, % at 3.6 µM; NPY-Y1 expressing cells, potentiator/agonist activation; P25929; in the data active means activation above about 33%, passing the limit was not always enough;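 further: cells stimulated with NPY at EC10 then isoproterenol at EC100; 0% = low agonist plus stimulus and 100% = saturating agonist plus stimulus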
TbHK1 inh: blocks Trypanosoma brucei hexokinase 1 activity; recombinant TbHK1, G6PDH-coupled NADH A340; inhibition, % at 10 µM; 0.11% of 220,000 active; AID 1430;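 active means inhibition of 50% or more in the single-dose primary screen; inactive means inhibition below 50%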
Calpain2 inh: calpain II (pig) inhibition; purified calpain II, fluorogenic peptide substrate, 30 min; AID 1236; inhibition, % at 16 µM; 0.37% of 220,000 active;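 active means inhibition above about 50%, limit read from the data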
NPY Y2 blocker: blocks the human neuropeptide Y Y2 receptor. NPY-Y2 expressing cells, antagonist mode. inhibition, % at 2.7 µM. 0.99% of 140,000 active; in the data active means inhibition above about 17%;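 further: 0% = vehicle with agonist challenge and 100% = reference antagonist with challenge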
Target sequence (P49146 whole entry, looked up): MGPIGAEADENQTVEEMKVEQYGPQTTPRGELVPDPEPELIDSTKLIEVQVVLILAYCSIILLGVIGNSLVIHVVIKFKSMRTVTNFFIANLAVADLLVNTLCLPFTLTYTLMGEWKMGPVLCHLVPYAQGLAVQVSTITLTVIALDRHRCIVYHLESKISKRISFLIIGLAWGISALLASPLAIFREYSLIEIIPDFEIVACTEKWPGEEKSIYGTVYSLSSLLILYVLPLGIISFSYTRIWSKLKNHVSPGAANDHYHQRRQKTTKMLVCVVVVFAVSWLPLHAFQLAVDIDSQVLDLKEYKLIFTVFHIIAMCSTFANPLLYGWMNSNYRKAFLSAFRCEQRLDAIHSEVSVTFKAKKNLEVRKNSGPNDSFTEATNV
NPY-Y1 antag: blocks the human neuropeptide Y Y1 receptor. HEK293-CNG Y1 cells, membrane potential fluorescence; NPY at EC95, then isoproterenol. inhibition, % at 3.6 µM. 1% of 200,000 active;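 active means inhibition above the campaign mean inhibition of all tested compounds plus 3 SD, cut at about 20% in these data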;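 further: 0% = DMSO wells given NPY plus isoproterenol and 100% = isoproterenol alone without NPY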
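Material: HEK293 cells co-expressing NPY Y1 receptor and cyclic-nucleotide gated channel. Timing: compound incubation 1 h at room temperature, readout 45 min post-stimulation. Signal: fluorescence, membrane potential probe.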
NPY-Y2 PAM-ag: potentiators or agonists of human neuropeptide Y receptor Y2. P49146. cells expressing NPY-Y2, potentiator/agonist read-out. activation, % at 3.6 µM. 0.45% of 220,000 active; in the data active means activation above about 27%;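 further: cells stimulated with NPY near EC25 plus isoproterenol at EC100; 0% = vehicle plus submaximal agonist and 100% = vehicle plus saturating agonist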
* marks the source's active call; other numbers are inactive results; / = no result shown; ! = a repeat was not active. Most compounds without a hit are left out; they make up all but 2.3% or so of the library.

SMILES	NPY1 pot ag	TbHK1 inh	Calpain2 inh	NPY Y2 blocker	NPY-Y1 antag	NPY-Y2 PAM-ag
CC(C)c1ccc(-c2noc(C3CCCN(C(=O)c4ccc(F)cc4F)C3)n2)cc1 (configuration not stated)	17	0	77*	0	-3	15
Cc1ccc(Cl)cc1N1CCN(CC(=O)Nc2ccc(CN3CCCCC3)cc2)CC1	-87	15	-16	14	36*	-28
CC(OC(=O)c1ccccc1Nc1ccc(SC(F)F)cc1)C(N)=O (configuration not stated)	-15	22	68*	1	-8	-3
Cc1ccccc1C1CC(c2ccccc2)Nc2ncnn21 (configuration not stated)	-12	-2	-8	4	6	-6
O=C(O)CSc1c[nH]c2ccccc12	-7	-1	19	10	13	-14
COC(=O)CNC(c1ccccc1)c1cc(C)ccc1NC(=O)c1cccc(Cl)c1 (configuration not stated)	-27	1	22	17*	28*	-6
CC(C)CCN(C(=S)NC(=O)C1CCCCC1)c1c(N)n(Cc2ccccc2)c(=O)[nH]c1=O	1	8	64*	/	6	-4
Cn1cc([N+](=O)[O-])c(C(=O)Nc2cc(Oc3cccnc3)cc([N+](=O)[O-])c2)n1	-5	-7	59*	0	10	-10
COc1ccc(-c2c(NC(=O)c3ccco3)n(-c3ccc(C)cc3)nc(C)c2=O)cc1	1	-7	5	/	/	-8
O=C(C[n+]1cccc(/C=N/O)c1)N1CCCc2ccccc21	3	-2	-6	/	1	10
CCc1nc2ccc(C)cc2c(C(=O)NC2CCCCC2C)c1C (configuration not stated)	-97	4	-10	30*	64*	-53
C/C(N)=C(/C#N)C(=O)CSc1ncnc2ccccc12	94*	-12	-28	9	-11	98*
S=c1[nH]nc(-c2cc(-c3ccco3)[nH]n2)n1-c1ccccc1Cl	7	4	-58	17	0	1
O=C(c1ccc(F)cc1)N(NC(=O)C(O)(c1ccccc1)c1ccccc1)c1ccccc1	-56	29	16	30*	49*	-3
C=CCn1c(COc2cccc(C)c2)nnc1SCn1nnc2ccccc2c1=O	-7	-1	5	1	1	-10
CCCN(CCC)S(=O)(=O)c1ccc(N2CCCC2=O)c([N+](=O)[O-])c1	-4	-8	-15	5	6	-2
O=C(CN1C(=O)/C(=C/c2cccc(Br)c2)SC1=S)NC1=NCCS1	5	-14	84*	/	0	-13
CC(CC(=O)Nc1ncc([N+](=O)[O-])s1)c1ccccc1 (configuration not stated)	17	-10	-3	/	-3	13
C=CCc1cc(C)ccc1OCC(O)CN1CCN(c2ccccc2)CC1 (configuration not stated)	54*	3	-18	9	-7	56*
CCCC(=O)c1ccc2c(c1)OCCO2	1	-5	-4	7	6	-5
COc1ccc(N(CC(=O)Nc2cc([N+](=O)[O-])ccc2C)S(C)(=O)=O)cc1OC	-1	-3	-10	/	/	-11
Cc1cccc(NC(=O)NCc2ccc3[nH]c(C)cc3c2)c1	24	2	97*	/	-6	1
CNC(=S)NC1(C)CCS(=O)(=O)C1 (configuration not stated)	2	-3	-12	/	/	1
Cc1ccc(Cn2c(=O)sc3ccccc3c2=O)cc1	-11	1	8	3	10	-17
O=C(C1CCN(CC2CC=CCC2)CC1)N(CCc1ccccc1)Cc1ccccc1 (configuration not stated)	-42	7	5	18*	24*	-15
SMILES	NPY1 pot ag	TbHK1 inh	Calpain2 inh	NPY Y2 blocker	NPY-Y1 antag	NPY-Y2 PAM-ag
COCCn1c(CN2CCN(C)CC2)nc2c1c(=O)n(C)c(=O)n2C	7	-2	85*	4	-1	12
COc1ccc2nc3cc(Cl)ccc3c(Nc3cc(C(C)C)c(O)cc3C)c2c1	62*	0	2	/	/	59*
CCOC(=O)c1sc(N(Cc2ccccc2)C(=O)COC(=O)c2ccc(O)cc2)nc1C	-37	1	-12	26*	42*	-35
OCCN1CCN(c2nc(NCc3ccco3)c3ccccc3n2)CC1	-40	-14	-67	7	12	-19
CC12CCC(C(=O)NCc3cccnc3)(OC1=O)C2(C)C (configuration not stated)	-3	9	10	2	4	-20
COc1ccc2nc(Nc3nc(C)c(C(C)=O)s3)sc2c1	41*	-6	-54	-3	-2	34*
CCCn1nnc(NC(=O)C(C)Oc2ccc(Cl)cc2Cl)n1 (configuration not stated)	9	3	7	1	4	-26
O=C(O)COc1ccccc1/C=N/NC(=O)CSc1nc2ccccc2n1Cc1ccc(Cl)cc1	7	-8	14	/	/	-10
CCCNC(=O)c1sc2c(c1C(=O)Nc1ccccn1)CCCC2	-20	3	25	/	21*	-12
CS(=O)(=O)c1cnc(-c2ccccc2)nc1-c1ccccc1Cl	-11	-8	7	/	9	-20
COc1ccc(/C=C/CN2CCCC(C(=O)c3ccc(OC)c(F)c3)C2)cc1 (configuration not stated)	-16	-6	1	/	4	-19
CC(NC(=O)Cn1ncc(Cl)c(Cl)c1=O)C12CC3CC(CC(C3)C1)C2 (configuration not stated)	82*	9	-47	2	-16	72*
O=C(COc1ccc2ccc(=O)oc2c1)N1CCc2ccccc21	6	-3	-12	/	-3	5
Cc1cc(C)n(CCNC(=O)CC2C(=O)NCCN2CC2CCCCC2)n1 (configuration not stated)	21	-3	-36	/	0	-1
CC(C)(C)OC(=O)N1CCC[C@H]1C(=O)NCc1ccc(Cl)cc1Cl	7	-1	-12	/	4	8
COc1ccccc1N1CCN(CC(O)COc2cccc3ccccc23)CC1 (configuration not stated)	88*	-2	4	6	-7	66*!
CCc1ccc2c(CN3CCc4ccccc43)cc(=O)oc2c1	-2	-4	-18	22*	22*	-9
COC(=O)CNC(c1ccccc1)c1cc(C)ccc1NC(=O)CNC(=O)OCc1ccccc1 (configuration not stated)	-34	-4	-28	38*	29*	-22
C=CCNC(=O)CSc1nnc(-c2ccccn2)n1Cc1ccccc1	-5	0	-15	/	5	-13
Cc1oc(CN2CCOCC2)cc1C(=O)O	-6	4	-40	/	1	11
O=C(Cc1ccc(Br)cc1)Nc1ncc([N+](=O)[O-])s1	50*	4	8	/	/	62*
Cc1cccn2c(CNCC3(c4ccccc4)CCCC3)c(C(=O)N3CCOCC3)nc12	8	-3	-19	/	20*	12
Cc1ccc2nc3c(c(Nc4ccccc4)c2c1)CCC3	-36	-31	4	/	/	-33
Cn1c(-c2ccc3c(c2)OCO3)cnc1NCc1ccccc1Cl	-7	3	-2	/	12	-2
Nc1c(C(O)(C(F)(F)F)C(F)(F)F)cc(C(O)(C(F)(F)F)C(F)(F)F)c2ccccc12	48*	-1	-5	-7	-26	77*
COc1ccccc1NC(=O)c1ccccc1C(=O)O	7	-5	-1	/	-4	-18

High-throughput results as filed in PubChem.
